Screens (PubChem)
This is a sample that favours compounds with a hit; in the whole collection about 2.2% have one here.
Tb hexokinase: blocks Trypanosoma brucei hexokinase 1 activity; recombinant TbHK1, G6PDH-coupled NADH A340; inhibition, % at 10 µM; 220,000 tested, 0.11% active;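 active = inhibition of 50% or more in the single-dose primary screen; inactive = inhibition below 50%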
Runt-CBFb FRET: Runt domain-CBFb interaction inhibition | 220,000 tested, 0.46% active | inhibition, % at 20 µM | Cerulean-Runt/Venus-CBFb FRET ratio 530/480, 1 h;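 active = inhibition over about 50% at 20 µM in the single-dose screen, limit read from the data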;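 also: 0% = DMSO wells and 100% = excess unlabeled CBFb competitor control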
Target sequence (Q01196 whole entry, looked up, the tested form may be a part): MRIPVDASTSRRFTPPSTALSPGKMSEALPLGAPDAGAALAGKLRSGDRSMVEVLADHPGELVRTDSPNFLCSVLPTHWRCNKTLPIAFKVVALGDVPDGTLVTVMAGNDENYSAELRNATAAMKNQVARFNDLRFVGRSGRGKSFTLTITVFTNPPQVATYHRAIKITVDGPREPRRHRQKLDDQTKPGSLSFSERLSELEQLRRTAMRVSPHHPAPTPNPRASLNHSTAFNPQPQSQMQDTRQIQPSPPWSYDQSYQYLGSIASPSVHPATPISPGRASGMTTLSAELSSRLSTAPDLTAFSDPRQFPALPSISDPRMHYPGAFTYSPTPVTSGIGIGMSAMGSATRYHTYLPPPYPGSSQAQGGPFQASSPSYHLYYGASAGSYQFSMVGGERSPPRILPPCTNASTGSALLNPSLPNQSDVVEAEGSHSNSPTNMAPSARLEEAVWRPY
Target sequence (Q13951 whole entry, looked up, the tested form may be a part): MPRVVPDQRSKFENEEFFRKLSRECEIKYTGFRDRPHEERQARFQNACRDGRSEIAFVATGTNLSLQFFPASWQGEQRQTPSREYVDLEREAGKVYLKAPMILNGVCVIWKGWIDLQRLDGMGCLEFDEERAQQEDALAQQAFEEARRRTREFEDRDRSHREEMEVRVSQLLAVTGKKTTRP
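Doses: 20 µM compound in 1% DMSO | Material: Cerulean-labeled Runt domain protein | Amount: Each fluorescent fusion protein 100 nM | Schedule: Two 1 h room-temperature incubations shielded from light | Measured by: FRET fluorescence | Evaluation: Loss of energy transfer signal | Controls: Unlabeled CBFb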
Hck Nef HTS: blocks Nef-activated human Hck kinase; 220,000 tested, 0.68% active; Recombinant Hck-YEEI plus Nef, Z-Lyte FRET kinase assay; P08631; inhibition, % at 20 µM;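 active = Hck-Nef kinase inhibition above about 50%, limit read from the data; inactive = inhibition below that limit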;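 also: 0% = DMSO with Hck plus Nef and 100% = Hck alone without Nef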
14-3-3 Bad PPI: disrupts binding of bovine 14-3-3 zeta to phospho-Bad peptide; P63103; 220,000 tested, 0.71% active; TR-FRET 14-3-3zeta/Dy647-pBad peptide displacement, 1 h; inhibition, % at 21.7 µM; AID 781;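 active = inhibition above about 70%, limit read from the data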;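 also: 0% = full 14-3-3 plus peptide FRET controls and 100% = background without 14-3-3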
RanGTP-Impb inh: disruptors of Ran-importin-beta complex formation – biochemical, FRET, CFP-Ran, YFP-importin-beta, homogeneous, primary screen. cell-free CFP-Ran/YFP-importin-beta FRET ratio. inhibition, % (concentration not given with the values). 300,000 tested, 1.1% active. AID 2216;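 active = more than half of the replicate wells show a fall in the fluorescence ratio signal beyond about 16%, limit read from the data, passing the limit was not always enough; inconclusive = exactly half of the replicate wells pass the set limit; inactive = fewer than half of replicates pass the limit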;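 also: 0% = DMSO wells and 100% = Ran loaded with GDP instead of GTP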
Runt-SMMHC FRET: inhibitors of human RUNX1 Runt domain binding to CBFb-SMMHC; AID 1434; Cerulean-Runt/Venus-CBFb-SMMHC FRET ratio 530/480, 1 h; 220,000 tested, 0.74% active; inhibition, % at 20 µM; Q01196+Q13951;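 active = mean inhibition across duplicate retests at 20 µM reaching about 50%, limit read from the data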;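 also: 0% = DMSO wells and 100% = wells with excess untagged CBFb-SMMHC; inhibitors lower the FRET ratio by blocking Runt binding to CBFb-SMMHC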
* = called active by the depositor; ? = inconclusive; nt = no result shown; + = active, no number; [ ] = another dose, or the depositor's remark.

SMILES	Tb hexokinase	Runt-CBFb FRET	Hck Nef HTS	14-3-3 Bad PPI	RanGTP-Impb inh	Runt-SMMHC FRET
CCCC(=O)NC(Nc1ccccc1F)C(Cl)(Cl)Cl (stereo not given)	7.8	67.0*	-2.1	5.3	-0.2	-4.3
O=S(=O)(Nc1ccncc1Cl)c1ccc2ccccc2c1	10.2	1.1	18.3	72.1*	3.2	1.1
O=C(NC(=O)c1ccc(C(F)(F)F)cc1)Nc1ccc(-c2cnco2)cc1	-23.5	-1.4	29.6	16.2	4.5	0.6
CCOC(=O)C1C(=O)C=C(c2ccc(NS(C)(=O)=O)cc2)CC1c1ccco1 (stereo not given)	-23.0	78.8*	-3.3	15.6	6.3	-19.8
COc1ccc2c(CCNC(N)=S)c[nH]c2c1	5.4	-1.3	7.8	-4.8	-18.2	-1.3
O=C(Cc1ccc(Cl)cc1)c1c[nH]c(C(=O)NCCCn2ccnc2)c1	-0.3	1.8	21.7	-11.6	6.5	-2.4
COc1cc(/C=N/NC(=O)c2sc3nc(C)cc(C)c3c2N)ccc1O	-24.0	20.0	51.5*	3.0	?	31.6
Cc1cccn2c(=O)c3cc(C(=O)NC(C)C)c(=N)n(Cc4ccncc4)c3nc12	-10.1	17.7	130.4*	21.9	+	61.6*
O=C(Nc1nc(-c2cccnc2)cs1)c1ccc([N+](=O)[O-])cc1	1.5	-1.5	20.0	5.5	-0.4	-4.5
CCCS(=O)(=O)N1CCN(Cc2ccccc2OCC)CC1	3.8	0.0	0.5	29.3	1.8	-1.2
COc1cccc(C(NC(=O)c2ccccc2F)NC(=O)c2ccccc2F)c1	-1.1	-3.7	3.6	11.9	-6.6	3.9
Cc1ccc(S(=O)(=O)C(C#N)c2nc3ccccc3nc2N2CCCC2)cc1 (stereo not given)	-2.7	-22.4	7.1	11.4	-0.8	-104.5
CCc1cc(=O)oc2c(CNCc3ccccc3F)c(O)c(Cl)cc12	nt	nt	nt	nt	35.9*	nt
CC(C)CCSc1cc(NCCO)c([N+](=O)[O-])c2nonc12	-7.9	-8.3	12.3	-6.4	-2.2	5.1
COc1ccccc1C(=O)NC(=S)NNC(=O)c1sc2ccccc2c1Cl	4.3	0.4	-0.4	38.1	49.1*	-4.5
Cc1cccc(C)c1NC(=O)COC(=O)c1cccnc1	6.2	-1.2	13.6	0.5	0.0	-4.1
CCOP(=O)(OCC)C(NC(=O)/C=C/c1ccc(OC)cc1)c1ccccc1 (stereo not given)	-10.1	-1.4	-5.4	-6.7	1.2	0.8
O=C(O)c1cc2cc(Oc3ccccc3)ccc2[nH]1	nt	nt	nt	nt	-2.5	nt
N#C/C(=C(/O)COC(=O)CCc1ccc(S(=O)(=O)N2CCOCC2)cc1)c1nc2ccccc2[nH]1	-1.8	12.9	7.2	-6.9	28.8*	49.0
O=C1OC(c2ccccc2)/C(=C(/O)c2ccc(Cl)cc2)C1=O (stereo not given)	-29.4	-0.5	-1.4	71.1*	1.2	-0.8
O=C(Nc1ccc2oc(-c3ccc(F)cc3)nc2c1)c1ccccc1F	-29.3	-0.2	2.1	-0.1	4.8	3.9
Cc1ncc(CO)c(/C=N/NC(=O)c2ccc(Br)cc2)c1O	-2.4	18.7	-4.4	-5.2	21.0*	58.5*
CCN1CCN(C(c2cc(OC)ccc2OC)c2nnnn2Cc2ccccc2)CC1 (stereo not given)	-4.1	0.4	1.4	79.3*	1.5	1.1
Cc1cc(C)c2[nH]c(=O)c(CN(CC3CCCO3)C(=S)Nc3ccccc3)cc2c1 (stereo not given)	7.0	19.2	2.1	-13.5	-2.3	5.0
CCN(C(=O)c1cc2c(=O)n3ccccc3nc2n1CCCOC)C1CCCCC1	nt	nt	nt	nt	2.0	nt
SMILES	Tb hexokinase	Runt-CBFb FRET	Hck Nef HTS	14-3-3 Bad PPI	RanGTP-Impb inh	Runt-SMMHC FRET
NC(=O)c1ccccc1N/C=C/C(=O)c1ccc(F)cc1	-15.4	2.2	6.2	-3.0	-12.7	1.3
CC(C)c1ccc(S(=O)(=O)/N=C2/C=C(Sc3ncn[nH]3)C(=O)c3ccccc32)cc1	4.3	3.5	-2.1	78.5*[fluorescence artefact?]	nt	36.2
O=C(O)C1CCCCC1C(=O)Nc1ccc(Cl)cc1Cl (stereo not given)	8.2	1.4	3.3	20.2	5.9	3.8
N=c1c(C(=O)NCCc2ccccc2)cc2c(=O)n3ccccc3nc2n1Cc1ccco1	nt	nt	nt	nt	73.7*	nt
CCOC(=O)C1CCCN(C(=O)CN2C(=O)NC(C)(c3ccc4ccccc4c3)C2=O)C1 (stereo not given)	nt	nt	nt	nt	-2.1	nt
Cc1n[nH]c(C)c1S(=O)(=O)Nc1ccc2c(c1)OCCO2	-3.2	0.8	2.1	8.5	-3.0	-3.6
Cc1ccc(C(=O)C(C)N2C(=O)NC(C)(c3ccccc3)C2=O)cc1 (stereo not given)	1.9	2.1	18.8	9.2	-3.6	1.0
CCN(CC)S(=O)(=O)c1ccc(NC2c3ncccc3C(=O)N2Cc2ccccc2)cc1 (stereo not given)	1.5	0.7	1.5	81.2*	3.9	1.1
O=C(Nc1ccc2c(c1)C(=O)NC2=O)c1cccc(C(F)(F)F)c1	nt	nt	nt	nt	0.9	nt
COc1ccc(-n2c(N)c(C(=O)Nc3c(C)n(C)n(-c4ccccc4)c3=O)c3nc4ccccc4nc32)cc1	-31.1	-9.2	3.4	30.2	1.5	-37.0
COC(=O)c1scc2c(=O)cc(C(F)(F)F)[nH]c12	3.2	9.5	-126.4	5.7	116.9*	83.7*
CCC(C)(C)n1nnnc1C(c1ccc(C)cc1)N1CCN(C(=O)c2ccco2)CC1 (stereo not given)	-7.5	-3.6	-9.2	-2.1	3.5	2.2
CCOC(=O)C1(Cc2ccccc2C)CCCN(S(=O)(=O)CC)C1 (stereo not given)	nt	nt	nt	nt	2.9	nt
CCOc1c(Cl)cc(Cl)cc1CNCCNCCO	-2.2	-3.3	0.6	72.3*	-0.2	-2.2
COc1cc(C2NC(=O)NC(C)=C2C(=O)OCc2ccc(C)cc2)cc(OC)c1OC (stereo not given)	nt	nt	nt	nt	28.8*	nt
Cc1snc(SCC(=O)c2ccc([N+](=O)[O-])cc2)c1C#N	-1.5	21.1	-55.6	2.5	nt	60.5*
O=C1[C@H](CC[C@H](O)c2ccc(F)cc2)[C@@H](c2ccc(O)cc2)N1c1ccc(F)cc1	nt	1.0	nt	3.2	?	-2.4
Oc1ccc(N=C/C=C/c2ccc(Br)cc2)cc1-c1nc2ccccc2s1	1.3	33.5	3.3	10.5	38.4*	35.6
CCN(CC)S(=O)(=O)c1cccc(C(=O)/C=C2/N(C)c3ccccc3C2(C)C)c1	6.1	9.4	7.9	-15.8	27.3*	11.9
CC1=NN(C(C#N)c2ccccc2C)C(C)(C)C1 (stereo not given)	1.7	75.3*	-31.3	-2.8	1.5	2.1
CCOc1ccc(C(=O)Nc2cc(-c3nc4ccccc4[nH]3)ccc2C)cc1[N+](=O)[O-]	-1.2	-3.3	0.7	75.4*	-1.9	-9.7
